As a reminder, the ED50 is the dose at which the effect has come halfway, by size or by number of responders. Low readings indicate greater potency, high ones weaker potency. The Tm is the temperature at the midpoint of the melting transition. What is called IC50 is the concentration that inhibits the measured activity by half. The low end stands for inhibition by little substance, the high end for a need for much substance.

The values below come from ChEMBL document CHEMBL1156266, “Antisense oligonucleotides containing conformationally constrained 2',4'-(N-methoxy)aminomethylene and 2',4'-aminooxymethylene and 2'-O,4'-C-aminomethylene bridged nucleoside analogues show improved potency in animal models” (J Med Chem, 2010).

Where only a bound is given, the exact number is not on record here.

Data set [1] has as its system Mus musculus. Nature of the data set: Reduction in PTEN mRNA expression in ip dosed BALB/c mouse liver administered twice a week for 3 weeks measured after 72 hrs of last dose by RT-PCR analysis. In kind it is functional. In short, it runs like this: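 Male Balb/c mice, 6-week-old, ASO in PBS ip twice weekly for 3 weeks, four dose levels. Killed 72 h after last dose. Liver homogenized in guanidine isothiocyanate buffer, RNA column-purified. PTEN RNA by fluorescence qRT-PCR, normalized to cyclophilin A. Errors are SD.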

A further data set relates to Nucleic Acid. The data set can be described thus: Binding affinity to mouse PTEN mRNA assessed as melting temperature at 4 uM by thermal denaturation assay. The class given is nucleic-acid assay. In short, it runs like this: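 Duplex with complementary length-matched RNA; UV absorbance versus temperature curves in 100 mM Na+, 10 mM phosphate, 0.1 mM EDTA, 4 μM each strand. Tm is the average of two experiments.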

Data set [2] in a line: Reduction in PTEN mRNA expression in mouse bEND.3 cells after 24 hrs by qRT-PCR analysis. The class given is functional, cell-based. Particulars: for IC50: BEND3, 24 h. In short, it runs like this: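 bEnd.3 cells in DMEM/10% FBS, seeded at 1 × 10^4 cells/well the day before. Transfected 4 h at 37 °C with Lipofectin 3 μg/mL in OptiMEM, eight 1:2 dilutions (40 nM to 312.5 pM), then refed with complete medium for 24 h. PTEN RNA by qRT-PCR, normalized to cyclophilin A, as % untreated control. Triplicate plates. IC50 from sigmoidal fit, top 100%, bottom 0%.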
For orientation: Real-time PCR tracks product formation cycle by cycle.

Data set [3] concerns Mus musculus. The data set can be described thus: Toxicity in BALB/c mouse assessed as effect on liver weight at 0.5 to 14.8 mg/kg, ip administered twice a week for 3 weeks measured after 72 hrs of last dose. In kind it is organism-based. The arrangement: dose 0.5-14.8 mg/kg, route intraperitoneal. Particulars: in vivo. A digest of the protocol:
(§1)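 Male Balb/c mice, ip ASO in PBS twice weekly for 3 weeks at four dose levels. Body weight recorded before each dose. Killed 3 days after last dose. Organ weights normalized to body weight, expressed relative to the saline-treated group.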

Data set [4] has as its system Mus musculus. Nature of the data set: Toxicity in BALB/c mouse assessed as effect on kidney weight at 0.5 to 14.8 mg/kg, ip administered twice a week for 3 weeks measured after 72 hrs of last dose. In kind it is organism-based. Further details: dose 0.5-14.8 mg/kg, route intraperitoneal. The conditions noted are these: in vivo. In short, it runs like this: as §1
The test system of data set [5] is Mus musculus. Nature of the data set: Toxicity in BALB/c mouse assessed as effect on body weight at 0.5 to 14.8 mg/kg, ip administered twice a week for 3 weeks measured after 72 hrs of last dose. In kind it is organism-based. The arrangement: dose 0.5-14.8 mg/kg, route intraperitoneal. The conditions noted are these: in vivo. A digest of the protocol: as §1
Data set [6] relates to Mus musculus. The data set can be described thus: Hepatotoxicity in BALB/c mouse assessed as liver ALT level at 0.5 to 14.8 mg/kg, ip administered twice a week for 3 weeks measured after 72 hrs of last dose. In kind it is toxicity, organism-based. Further details: dose 0.5-14.8 mg/kg, route intraperitoneal. Particulars: in vivo. A digest of the protocol: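 Male 6-week-old Balb/c mice dosed ip in PBS twice weekly for 3 weeks: 0.7–23 mg/kg (four levels) or 0.5–14.6/14.8 mg/kg. Killed 72 h after final dose. Plasma from cardiac-puncture blood, ALT on clinical bioanalyzer. Errors are SD.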

As for `COCCO[C@@H]1[C@H](O)[C@@H](COP(O)(=S)O[C@H]2[C@@H](OCCOC)[C@H](n3ccc(N)nc3=O)O[C@@H]2COP(O)(=S)O[C@H]2[C@@H](O)[C@H](n3ccc(N)nc3=O)O[C@@H]2COP(O)(=S)O[C@H]2[C@@H](O)[C@H](n3cnc4c(=O)[nH]c(N)nc43)O[C@@H]2COP(O)(=S)O[C@H]2[C@@H](O)[C@H](n3cnc4c(=O)[nH]c(N)nc43)O[C@@H]2COP(O)(=S)O[C@H]2C[C@H](n3cc(C)c(=O)[nH]c3=O)O[C@@H]2COP(O)(=S)O[C@H]2[C@@H](O)[C@H](n3ccc(N)nc3=O)O[C@@H]2COP(O)(=S)O[C@H]2[C@@H](O)[C@H](n3cnc4c(N)ncnc43)O[C@@H]2COP(O)(=S)O[C@H]2[C@@H](O)[C@H](n3ccc(N)nc3=O)O[C@@H]2COP(O)(=S)O[C@H]2[C@@H](O)[C@H](n3cnc4c(=O)[nH]c(N)nc43)O[C@@H]2COP(O)(=S)O[C@H]2[C@@H](O)[C@H](n3cnc4c(N)ncnc43)O[C@@H]2COP(O)(=S)O[C@H]2C[C@H](n3cc(C)c(=O)[nH]c3=O)O[C@@H]2COP(O)(=S)O[C@H]2[C@@H](OCCOC)[C@H](n3ccc(=O)[nH]c3=O)O[C@@H]2COP(O)(=S)O[C@H]2[C@@H](OCCOC)[C@H](n3ccc(N)nc3=O)O[C@@H]2CO)O[C@H]1n1ccc(=O)[nH]c1=O` (stereo partly drawn), in the data set with Mus musculus [1], the ED50 was more than 45 mg/kg. Also, the melting temperature (Tm) in the data set on Nucleic Acid stood at 51.3 °C. Further, in data set [2], the Activity entry is “Dose-dependent effect” and the IC50 amounted to 34.7 nM.
In the case of `Cc1cn([C@@H]2O[C@]3(CO)CON(C)[C@@H]2[C@@H]3OP(O)(=S)OC[C@]23CON(C)[C@@H]([C@H](n4cc(C)c(=O)[nH]c4=O)O2)[C@@H]3OP(O)(=S)OC[C@H]2O[C@@H](n3cc(C)c(=O)[nH]c3=O)C[C@@H]2OP(O)(=S)OC[C@H]2O[C@@H](n3cnc4c(N)ncnc43)[C@H](O)[C@@H]2OP(O)(=S)OC[C@H]2O[C@@H](n3cnc4c(=O)[nH]c(N)nc43)[C@H](O)[C@@H]2OP(O)(=S)OC[C@H]2O[C@@H](n3ccc(N)nc3=O)[C@H](O)[C@@H]2OP(O)(=S)OC[C@H]2O[C@@H](n3cnc4c(N)ncnc43)[C@H](O)[C@@H]2OP(O)(=S)OC[C@H]2O[C@@H](n3ccc(N)nc3=O)[C@H](O)[C@@H]2OP(O)(=S)OC[C@H]2O[C@@H](n3cc(C)c(=O)[nH]c3=O)C[C@@H]2OP(O)(=S)OC[C@H]2O[C@@H](n3cnc4c(=O)[nH]c(N)nc43)[C@H](O)[C@@H]2OP(O)(=S)OC[C@H]2O[C@@H](n3cnc4c(=O)[nH]c(N)nc43)[C@H](O)[C@@H]2OP(O)(=S)OC[C@H]2O[C@@H](n3ccc(N)nc3=O)[C@H](O)[C@@H]2OP(O)(=S)OC[C@]23CON(C)[C@@H]([C@H](n4cc(C)c(N)nc4=O)O2)[C@@H]3OP(O)(=S)OC[C@]23CON(C)[C@@H]([C@H](n4cc(C)c(=O)[nH]c4=O)O2)[C@@H]3O)c(=O)nc1N` (stereo partly drawn), the Activity result with Mus musculus [3] is “Non-toxic”; with Mus musculus [4] it was “Non-toxic”; with Mus musculus [5], “Non-toxic”; with Mus musculus [1] it was “Dose-dependent effect”; in data set [2], “Dose-dependent effect”; with Mus musculus [6], “Non-toxic”. The 50% effect level in the data set with Mus musculus [1] (ED50) was put at a dose of 11 mg/kg. Also, the midpoint of thermal melting (Tm) with Nucleic Acid is 55.4 °C. This compound also showed a 50% inhibitory concentration (IC50) in data set [2] of 3.4 nM.
